Data on nine compounds can be found in ChEMBL document CHEMBL1129554, “6-Substituted and 5,6-disubstituted derivatives of uridine: stereoselective synthesis, interaction with uridine phosphorylase, and in vitro antitumor activity” (J Med Chem, 1996).

For one data set, the system named is U-937. The experiment in a line: In vitro antitumor activity in U-937 cell lines. Type of data set: functional, cell-based. To be noted: Homo sapiens. The procedure, abridged: (§1)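 Cytotoxicity was measured as inhibition of [¹⁴C]-L-leucine incorporation into protein. Triplicate cultures held 2 × 10⁴ cells/well, or 10⁵ PHA-stimulated peripheral blood lymphocytes, in RPMI 1640 with 10% FCS, 5% CO₂, 37 °C. Label (0.5 µCi/mL) was present for the final 24 h of a 3-day culture (4 days for PHA-Ly). Protein was precipitated with perchloric acid and counted. IC50 (µg/mL) was taken from dose-response curves.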

Data set [1] in a line: Efficacy was determined as ratio of Vmax to that of Km. Type of data set: ADME. The procedure, abridged:
(§2)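 Homogeneous E. coli uridine phosphorylase in 50 mM phosphate buffer at 37 °C. pH 6 was used for 5-fluoro analogues and pH 7.5 for the others, so the neutral form predominates. Phosphorolysis was followed spectrophotometrically as the decrease in absorbance, 285 nm for 5-fluoro and 280 nm for the rest. Initial rates were taken over 20 s. Apparent Km and Vmax came from a Wilkinson fit, and efficacy = Vmax/Km.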

The nature of data set [2]: Catalytical constant (Vmax) was evaluated. Type of data set: ADME. The gist of the method:
as §2

A further data set concerns K562. The data set can be described thus: In vitro antitumor activity in K-562 cell lines. Type of data set: functional, cell-based. Particulars: Homo sapiens. The procedure, abridged: as §1
The subject of another data set is MOLT-3. The experiment in a line: In vitro antitumor activity in MOLT-3 cell lines. Type of data set: functional, cell-based. To be noted: Homo sapiens. The procedure, abridged:
as §1

Data set [3] is described as follows: Catalytical constant (app Km)of the compound was evaluated at pH 6. Type of data set: ADME. To be noted: read-out: Km app. The gist of the method: as §2
The test system of another data set is IM-9. The experiment in a line: In vitro antitumor activity in IM-9 cell lines. Type of data set: functional, cell-based. Particulars: Homo sapiens. The gist of the method: as §1
The test system of a further data set is PHA-Ly. The experiment in a line: IIn vitro antitumor activity in PHA-Ly cell lines. To be noted: Homo sapiens. Type of data set: functional, cell-based. The gist of the method:
as §1

Data set [4] in a line: Catalytical constant (app Km)of the compound was evaluated at pH 7.5. Particulars: read-out: Km app. Type of data set: ADME. The procedure, abridged: as §2

Molecules are shown by their SMILES. ≈ marks a conversion by molar mass, not a printed value.

Turning to `O=c1[nH]c(=O)n(C2O[C@H](CO)[C@@H](O)[C@H]2O)c(CO)c1F` (some centres undefined), the IC50 in the data set with U-937 is 3.7 mg/L (≈ 12.7 µM); with K562, 4.9 mg/L (≈ 16.8 µM); with MOLT-3, 1.2 mg/L (≈ 4.11 µM); with IM-9 it was 3 mg/L (≈ 10.3 µM); in the data set on PHA-Ly, 2.8 mg/L (≈ 9.58 µM). In data set [1], the Efficacy is recorded as 0.09. In addition, the Vmax in data set [2] is on record as 370 uM min-1 (mg of protein)-1. In addition, the Michaelis constant (Km) in data set [3] amounted to 4000 µM.

For the compound `O=c1[nH]c(=O)n([C@@H]2O[C@H](CO)[C@@H](O)[C@H]2O)c(CF)c1F`, the IC50 was 3.7 mg/L (≈ 12.6 µM) in the data set on U-937; over 10 mg/L in the data set on K562; 3.5 mg/L (≈ 11.9 µM) in the data set on MOLT-3; over 10 mg/L with IM-9; 4.5 mg/L (≈ 15.3 µM) in the data set on PHA-Ly. Moreover, the Efficacy in data set [1] was 0.06. Besides, in [2], the Vmax is given as 57 uM min-1 (mg of protein)-1. For the same compound, the Michaelis constant (Km) in [3] was 979 µM.

Regarding `Cc1c(F)c(=O)[nH]c(=O)n1C1O[C@H](CO)[C@@H](O)[C@H]1O` (some centres undefined), the IC50 in the data set on U-937, in the data set with K562, in the data set on MOLT-3, with IM-9 and in the data set with PHA-Ly was over 10 mg/L in each case. Moreover, in data set [1], the Efficacy worked out at 0.05. Besides, the Vmax in data set [2] is on record as 67 uM min-1 (mg of protein)-1. Besides, the Km in data set [3] amounted to 1360 µM.

With `O=c1cc(CO)n(C2O[C@H](CO)[C@@H](O)[C@H]2O)c(=O)[nH]1` (some centres undefined), the IC50 was over 10 mg/L with U-937; over 10 mg/L in the data set on K562; over 10 mg/L in the data set with MOLT-3; over 10 mg/L with IM-9; 98 mg/L (≈ 357 µM) with PHA-Ly. Moreover, the Efficacy in data set [1] is given as 0.53. For the same compound, the Vmax in data set [2] was 254 uM min-1 (mg of protein)-1. The Km in data set [4] was found to be 476 µM.

As to `O=c1[nH]cc(F)c(=O)[nH]1` [FLUOROURACIL], the IC50 came out at 0.5 mg/L (≈ 3.84 µM) with U-937; 4.3 mg/L (≈ 33.1 µM) in the data set on K562; 1.2 mg/L (≈ 9.23 µM) in the data set on MOLT-3; 0.34 mg/L (≈ 2.61 µM) in the data set on IM-9; 1.4 mg/L (≈ 10.8 µM) in the data set with PHA-Ly.

`O=c1cc(CF)n(C2O[C@H](CO)[C@@H](O)[C@H]2O)c(=O)[nH]1` (some centres undefined): the IC50 with U-937 was over 10 mg/L; with K562, over 10 mg/L; in the data set on MOLT-3, over 10 mg/L; with IM-9, 9.9 mg/L (≈ 35.8 µM); in the data set with PHA-Ly, over 10 mg/L. Also, the Efficacy in data set [1] turned out to be 0.99. The Vmax in data set [2] is recorded as 297 uM min-1 (mg of protein)-1. The Michaelis-Menten constant (Km) in data set [4] came out at 300 µM.

On to `CCCc1cc(=O)[nH]c(=O)n1C1O[C@H](CO)[C@@H](O)[C@H]1O` (some centres undefined), for which, in [1], the Efficacy is 0.03. Further, the Vmax in [2] was 40 uM min-1 (mg of protein)-1. For the same compound, the Km in data set [4] is 1150 µM.

With `CCc1cc(=O)[nH]c(=O)n1C1O[C@H](CO)[C@@H](O)[C@H]1O` (some centres undefined), the Efficacy in data set [1] is reported as 0.15. In data set [2], the Vmax is 175 uM min-1 (mg of protein)-1. For the same compound, the Km in data set [4] worked out at 1200 µM.

For `O=c1[nH]c(=O)n([C@@H]2O[C@H](CO)[C@@H](O)[C@H]2O)cc1F` [5-FLUOROURIDINE], the concentration for half-maximal inhibition (IC50) is under 0.01 mg/L with U-937; 0.026 mg/L (≈ 0.0992 µM) in the data set with K562; under 0.01 mg/L in the data set with MOLT-3; under 0.01 mg/L in the data set with IM-9; under 0.1 mg/L in the data set on PHA-Ly. Also, the Efficacy in [1] stood at 2.1. Further, the Vmax in [2] is given as 323 uM min-1 (mg of protein)-1. Also, the Km in data set [3] is 152 µM.
